Consider six compounds from ChEMBL document CHEMBL3992547, “Antimicrobial activity of rhodanine-3-acetic acid derivatives” (Bioorg Med Chem, 2017).

Data set [1] deals with Mycobacterium tuberculosis. Description: Antimycobacterial activity against Mycobacterium tuberculosis H37Rv 331/88 measured after 21 days by micromethod. Type of data set: functional. Conditions: H37Rv 331/88, 504 h.
Data set [2] deals with Mycobacterium kansasii. Description: Antimycobacterial activity against Mycobacterium kansasii isolate 235/80 after 14 days by micromethod. Type of data set: functional. The note with it: isolate 235/80, 336 h.
For data set [3], the system named is Mycobacterium kansasii. Description: Antimycobacterial activity against Mycobacterium kansasii isolate 6509/96 after 21 days by micromethod. It counts as functional. The note with it: isolate 6509/96, 504 h.
In data set [4] the test system is Mycobacterium tuberculosis. Description: Antimycobacterial activity against Mycobacterium tuberculosis H37Rv 331/88 measured after 14 days by micromethod. Type of data set: functional. The note with it: H37Rv 331/88, 336 h.
For data set [5], the system named is Mycobacterium avium. Kind of data set: Antimycobacterial activity against Mycobacterium avium 330/88 measured after 21 days by micromethod. Type of data set: functional. Conditions: 330/88, 504 h.
Data set [6] has as its system Mycobacterium avium. Kind of data set: Antimycobacterial activity against Mycobacterium avium 330/88 measured after 14 days by micromethod. It counts as functional. Conditions: 330/88, 336 h.
For data set [7], the system named is Mycobacterium kansasii. Kind of data set: Antimycobacterial activity against Mycobacterium kansasii isolate 6509/96 after 7 days by micromethod. Conditions: isolate 6509/96, 168 h. It counts as functional.
Data set [8] has as its system Mycobacterium kansasii. Kind of data set: Antimycobacterial activity against Mycobacterium kansasii isolate 235/80 after 7 days by micromethod. It counts as functional. The note with it: isolate 235/80, 168 h.
For data set [9], the system named is Mycobacterium kansasii. Kind of data set: Antimycobacterial activity against Mycobacterium kansasii isolate 6509/96 after 14 days by micromethod. It counts as functional. Conditions: isolate 6509/96, 336 h.
Data set [10] deals with Mycobacterium kansasii. Kind of data set: Antimycobacterial activity against Mycobacterium kansasii isolate 235/80 after 21 days by micromethod. Conditions: isolate 235/80, 504 h. Type of data set: functional.
The next data set has as its system Pichia kudriavzevii. Description: Antifungal activity against Candida krusei E28 after 24 to 48 hrs hrs by microdilution broth assay. Type of data set: functional. In outline: (§1)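 Broth microdilution per CLSI M27-A3 and M38-A2 in RPMI 1640 with glutamine, buffered to pH 7.0 with MOPS. Compounds are diluted in DMSO. Final inoculum is 5 × 10³ CFU/mL for yeasts and 0.5–5 × 10⁴ CFU/mL for moulds. Plates are incubated in the dark at 35 °C in humid air and read visually and/or at 540 nm after 24 and 48 h. MIC is ≥80% growth reduction (IC₈₀) for yeasts and ≥50% (IC₅₀) for filamentous fungi.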

The test system of another data set is Pseudomonas aeruginosa. Description: Antibacterial activity against Pseudomonas aeruginosa CCM 1961 up to 500 uM incubated for 24 to 48 hrs under dark condition by microdilution broth assay. It counts as functional. In outline:
(§2)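 Broth microdilution per M07-A07, modified, in Mueller-Hinton broth adjusted to pH 7.4 (±0.2). Inoculum is prepared in sterile water to McFarland 0.5 (1.5 × 10⁸ CFU/mL). Plates are incubated in the dark at 35 °C in humid air. MIC is read after 24 and 48 h as at least 95% growth reduction versus control (IC₉₅).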

A further data set has as its system Lichtheimia corymbifera. Description: Antifungal activity against Absidia corymbifera 272 after 24 to 48 hrs hrs by microdilution broth assay. Type of data set: functional. The method in brief: as §1
A general note: Broth dilution looks for growth in wells or tubes with falling amounts of substance.

A short description of data set [11]: Solubility of the compound in Sula's semisynthetic medium up to 1 mM. It counts as physicochemical.
The subject of data set [12] is Klebsiella pneumoniae. Description: Antibacterial activity against ESBL positive Klebsiella pneumoniae J 14368/08 up to 500 uM incubated for 24 to 48 hrs under dark condition by microdilution broth assay. It counts as functional. In outline: as §2
Data set [13] relates to Klebsiella pneumoniae. Kind of data set: Antibacterial activity against Klebsiella pneumoniae D 11750/08 up to 500 uM incubated for 24 to 48 hrs under dark condition by microdilution broth assay. It counts as functional. The method in brief: as §2

Converted amounts (≈) assume the structure as drawn. The source made the active and inactive calls. The calls are words filed in the database; no cut-off is given here. Some results are limits rather than exact numbers.

By MIC is commonly meant the lowest concentration that inhibits growth of the organism. Low values mean a more susceptible organism, high ones a less susceptible organism. Turning to `NNC(=O)c1ccncc1` [ISONIAZID], the MIC in [1] was 1 µM (≈ 0.137 µg/mL); with Mycobacterium kansasii [2], more than 250 µM; in the data set on Mycobacterium kansasii [3] it was 16 µM (≈ 2.19 µg/mL); in [4], 0.5 µM (≈ 0.0686 µg/mL); against Mycobacterium avium [5], more than 250 µM; with Mycobacterium avium [6], more than 250 µM. The MIC against Mycobacterium kansasii [7] is 4 µM (≈ 0.549 µg/mL); in the data set on Mycobacterium kansasii [8], more than 250 µM; against Mycobacterium kansasii [9], 8 µM (≈ 1.1 µg/mL); in the data set on Mycobacterium kansasii [10], more than 250 µM.

Regarding `Cc1ccc(NC(=O)CN2C(=O)CSC2=S)cc1`, the outcome in the data set with Pichia kudriavzevii, in the data set on Pseudomonas aeruginosa, in the data set with Lichtheimia corymbifera, in the data set on Klebsiella pneumoniae [12] and in the data set on Klebsiella pneumoniae [13] was inactive. Further, the MIC was 500 µM (≈ 140 µg/mL) in [1]; 500 µM (≈ 140 µg/mL) in the data set on Mycobacterium kansasii [2]; 500 µM (≈ 140 µg/mL) against Mycobacterium kansasii [3]; 500 µM (≈ 140 µg/mL) in data set [4]; more than 1000 µM against Mycobacterium avium [5]; 1000 µM (≈ 280 µg/mL) in the data set on Mycobacterium avium [6]. Further, the MIC in the data set with Mycobacterium kansasii [7] was 500 µM (≈ 140 µg/mL); in the data set on Mycobacterium kansasii [8], 250 µM (≈ 70.1 µg/mL); in the data set with Mycobacterium kansasii [9], 500 µM (≈ 140 µg/mL); against Mycobacterium kansasii [10] it was 500 µM (≈ 140 µg/mL). Besides, the solubility result in [11] is “Soluble”.

Take `O=C(CN1C(=O)CSC1=S)Nc1ccc(C(F)(F)F)cc1`: the result with Pichia kudriavzevii, in the data set with Pseudomonas aeruginosa, with Lichtheimia corymbifera, in the data set on Klebsiella pneumoniae [12] and in the data set with Klebsiella pneumoniae [13] was inactive. The MIC in data set [1] is 1000 µM (≈ 334 µg/mL); in the data set with Mycobacterium kansasii [2] it was 1000 µM (≈ 334 µg/mL); in the data set with Mycobacterium kansasii [3], 1000 µM (≈ 334 µg/mL); in [4], 500 µM (≈ 167 µg/mL); against Mycobacterium avium [5] it was more than 1000 µM; against Mycobacterium avium [6], more than 1000 µM. Also, the MIC with Mycobacterium kansasii [7], with Mycobacterium kansasii [8], with Mycobacterium kansasii [9] and in the data set on Mycobacterium kansasii [10] was 1000 µM (≈ 334 µg/mL) in each case. For the same compound, the solubility result in [11] is given as “Soluble”.

With `COc1ccc(NC(=O)CN2C(=O)CSC2=S)cc1`, the result with Pichia kudriavzevii, with Pseudomonas aeruginosa, with Lichtheimia corymbifera, with Klebsiella pneumoniae [12] and with Klebsiella pneumoniae [13] was inactive. Besides, the MIC was 1000 µM (≈ 296 µg/mL) in [1]; 500 µM (≈ 148 µg/mL) in the data set on Mycobacterium kansasii [2]; 1000 µM (≈ 296 µg/mL) against Mycobacterium kansasii [3]; 500 µM (≈ 148 µg/mL) in data set [4]; more than 1000 µM against Mycobacterium avium [5]; 1000 µM (≈ 296 µg/mL) in the data set with Mycobacterium avium [6]. Besides, the MIC is 500 µM (≈ 148 µg/mL) with Mycobacterium kansasii [7], 500 µM (≈ 148 µg/mL) in the data set with Mycobacterium kansasii [8], 500 µM (≈ 148 µg/mL) against Mycobacterium kansasii [9] and 1000 µM (≈ 296 µg/mL) against Mycobacterium kansasii [10]. The solubility entry in data set [11] is “Soluble”.

Regarding `Cc1ccc(OC(=O)CN2C(=O)CSC2=S)cc1`, the outcome with Pichia kudriavzevii, with Pseudomonas aeruginosa, in the data set with Lichtheimia corymbifera, in the data set with Klebsiella pneumoniae [12] and in the data set with Klebsiella pneumoniae [13] was inactive. The MIC (in [1]; in the data set on Mycobacterium kansasii [2]; in the data set with Mycobacterium kansasii [3]; in [4]; in the data set with Mycobacterium avium [5]; against Mycobacterium avium [6]) was 1000 µM (≈ 281 µg/mL) each time. Also, the MIC with Mycobacterium kansasii [7], against Mycobacterium kansasii [8], against Mycobacterium kansasii [9] and in the data set on Mycobacterium kansasii [10] was 1000 µM (≈ 281 µg/mL) in each case. Besides, the solubility result in data set [11] is given as “Soluble”.

On to `O=C(O)CN1C(=O)CSC1=S` [RHODANINE-3-ACETIC ACID], for which the MIC (in data set [1]; against Mycobacterium kansasii [2]; against Mycobacterium kansasii [3]; in [4]; with Mycobacterium avium [5]; in the data set with Mycobacterium avium [6]) was 1000 µM (≈ 191 µg/mL) each time. Further, the MIC in the data set on Mycobacterium kansasii [7], in the data set on Mycobacterium kansasii [8], with Mycobacterium kansasii [9] and with Mycobacterium kansasii [10] was 1000 µM (≈ 191 µg/mL) throughout.
